Source: ChEMBL document CHEMBL1126155, “Renin inhibitory pentols showing improved enteral bioavailability” (J Med Chem, 1992)

Legend:
Pepsin A = Pepsin A (Homo sapiens, UniProt P0DJD9); assay: Inhibition of pepsin
Summary of the method: (§1)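 Pepsin and cathepsin D inhibition measured by an earlier-described method; inhibitor tested at concentrations up to 10^-4 M.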

Renin (Ovis aries) = assay: Concentration required for 50% inhibition of sheep plasma renin
Renin [1] = molecular target: T1, Renin (Homo sapiens, UniProt P00797); assay: Concentration required for 50% inhibition of human plasma renin; type: cell-free
T1 sequence (P00797 whole entry): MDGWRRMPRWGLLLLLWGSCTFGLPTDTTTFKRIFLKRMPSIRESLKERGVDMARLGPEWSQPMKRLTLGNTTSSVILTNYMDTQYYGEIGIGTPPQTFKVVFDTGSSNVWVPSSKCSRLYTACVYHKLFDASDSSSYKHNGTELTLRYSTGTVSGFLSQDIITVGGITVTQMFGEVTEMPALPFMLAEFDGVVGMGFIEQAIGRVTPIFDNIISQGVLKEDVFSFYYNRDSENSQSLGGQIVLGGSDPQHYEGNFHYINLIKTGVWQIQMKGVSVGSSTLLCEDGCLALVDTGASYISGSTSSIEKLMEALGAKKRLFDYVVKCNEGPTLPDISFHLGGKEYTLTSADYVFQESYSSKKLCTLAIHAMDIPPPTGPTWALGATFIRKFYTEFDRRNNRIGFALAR
Summary of the method: (§2)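 Plasma renin from dog, human, rat, rhesus monkey or sheep plasma; assayed by a previously described plasma method, modified to be buffered at pH 7.4; IC50 in M.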

Renin (Canis familiaris) = assay: Concentration required for 50% inhibition of dog plasma renin
Renin [2] = molecular target: T1, Renin; assay: Concentration required for 50% inhibition of human kidney renin
Renin (Macaca mulatta) = assay: Concentration required for 50% inhibition of rhesus monkey plasma renin
Cathepsin D = Cathepsin D (Homo sapiens, UniProt P07339); assay: Concentration required for 50% inhibition of cathepsin D; summary of the method: as §1
Renin [3] = molecular target: T2, Renin (Rattus norvegicus, UniProt P08424); assay: Concentration required for 50% inhibition of rat plasma renin; type: cell-free; summary of the method: as §2
T2 sequence (P08424 whole entry): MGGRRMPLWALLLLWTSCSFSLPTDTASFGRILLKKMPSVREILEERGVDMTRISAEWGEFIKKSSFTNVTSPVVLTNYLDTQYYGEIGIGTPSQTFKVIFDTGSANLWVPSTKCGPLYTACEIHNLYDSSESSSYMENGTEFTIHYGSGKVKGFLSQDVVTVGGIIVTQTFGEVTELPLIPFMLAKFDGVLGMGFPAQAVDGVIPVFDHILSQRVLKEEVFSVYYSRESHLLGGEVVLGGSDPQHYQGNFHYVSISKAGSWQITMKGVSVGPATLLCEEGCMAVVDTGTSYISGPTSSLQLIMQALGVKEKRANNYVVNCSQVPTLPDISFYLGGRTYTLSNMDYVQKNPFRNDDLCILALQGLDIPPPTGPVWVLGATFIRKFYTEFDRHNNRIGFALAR

Chain of Pepsin A (P0DJD9 whole entry): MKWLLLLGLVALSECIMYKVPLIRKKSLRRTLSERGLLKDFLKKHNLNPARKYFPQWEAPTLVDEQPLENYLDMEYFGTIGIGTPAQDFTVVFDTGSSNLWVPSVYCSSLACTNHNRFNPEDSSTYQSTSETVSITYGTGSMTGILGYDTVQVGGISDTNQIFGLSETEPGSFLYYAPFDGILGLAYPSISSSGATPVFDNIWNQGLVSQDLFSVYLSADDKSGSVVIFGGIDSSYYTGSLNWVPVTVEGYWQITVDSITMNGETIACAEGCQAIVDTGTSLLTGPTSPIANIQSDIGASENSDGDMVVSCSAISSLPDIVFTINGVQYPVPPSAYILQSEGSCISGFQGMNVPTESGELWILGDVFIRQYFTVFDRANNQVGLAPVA
Chain of Cathepsin D (P07339 65-162 limits assumed): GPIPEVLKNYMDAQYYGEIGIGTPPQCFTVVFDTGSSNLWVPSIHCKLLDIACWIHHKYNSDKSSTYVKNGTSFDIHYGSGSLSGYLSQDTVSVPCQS
Chain of Cathepsin D (P07339 169-412 limits assumed): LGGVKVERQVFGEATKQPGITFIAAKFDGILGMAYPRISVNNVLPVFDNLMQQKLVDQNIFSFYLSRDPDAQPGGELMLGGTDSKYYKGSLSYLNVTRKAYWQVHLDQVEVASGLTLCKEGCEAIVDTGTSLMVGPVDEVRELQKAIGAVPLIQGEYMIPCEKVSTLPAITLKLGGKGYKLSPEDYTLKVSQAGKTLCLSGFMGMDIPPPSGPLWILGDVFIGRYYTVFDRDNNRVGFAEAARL

Structure (SMILES)	IC50 (Pepsin A) [µM]	IC50 (Renin (Ovis aries)) [µM]	IC50 (Renin [1]) [µM]	IC50 (Renin (Canis familiaris)) [µM]	IC50 (Renin [2]) [µM]	IC50 (Renin (Macaca mulatta)) [µM]	IC50 (Cathepsin D) [µM]	IC50 (Renin [3]) [µM]
CC(C)(C)S(=O)(=O)CC(Cc1ccccc1)C(=O)NC(Cc1c[nH]cn1)C(=O)N[C@@H](CC1CCCCC1)[C@@H](O)[C@@H](O)[C@H](O)[C@H](O)CO (stereo partly specified)	> 100	0.1	0.0045	0.11	0.0044	0.011	> 100	8
CCC[C@H](NC(=O)[C@H](Cc1ccccc1)NC(=O)[C@@H](N)[C@@H](C)CC)C(=O)N[C@@H](CC1CCCCC1)[C@@H](O)[C@@H](O)[C@H](O)[C@H](O)CO	–	–	0.11	–	0.05	–	–	–
CCC[C@H](NC(=O)[C@H](Cc1ccccc1)NC(=O)[C@@H](N)[C@@H](C)CC)C(=O)N[C@@H](CC1CCCCC1)[C@@H](O)[C@@H](O)[C@H](O)[C@@H](O)CO	–	–	0.42	–	0.12	–	–	–
CN(CCN(C)C(=O)N1CCOCC1)C(=O)O[C@@H](Cc1ccccc1)C(=O)NC(Cc1cnc[nH]1)C(=O)N[C@@H](CC1CCCCC1)[C@@H](O)[C@@H](O)[C@H](O)[C@H](O)CO (stereo partly specified)	–	–	0.0015	–	0.0024	–	–	–
N[C@H]1CC[C@@H](C(=O)N[C@@H](Cc2ccccc2)C(=O)NC(Cc2c[nH]cn2)C(=O)N[C@@H](CC2CCCCC2)[C@@H](O)[C@@H](O)[C@H](O)[C@H](O)CO)CC1 (stereo partly specified)	–	–	0.022	–	0.012	–	–	–
